Assay results taken from ChEMBL document CHEMBL2311293, “Discovery of agonists of cannabinoid receptor 1 with restricted central nervous system penetration aimed for treatment of gastroesophageal reflux disease” (J Med Chem, 2013).

system: not listed separately; assay: Lipophilicity, log D of the compound; settings: octanol/water

SMILES	logD
C[S@@+]([O-])Cc1ccc(C(=O)Nc2cccnc2C(=O)NCC2CCOCC2)c2ccccc12	2.9
O=C(Nc1cccnc1C(=O)NCC1CCOCC1)c1cccc2c1OCCO2	3.8
COc1ccc(NC(=O)c2ccnc3ccccc23)c(C(=O)NCC2CCC2)n1	5.9
O=C(NCC1CCCCC1)c1cccnc1NC(=O)c1cccc2ccccc12	4.7
O=C(NCC1CCC1)c1ncccc1NC(=O)c1cccc2cccnc12	5.5
O=C(NCC1CCCCC1)c1ncccc1NC(=O)c1cccc2ccccc12	8.1
O=C(NCC1CCC1)c1nc(OCCO)ccc1NC(=O)c1ccnc2ccccc12	4
O=C(NCC1CCCCC1)c1ccncc1NC(=O)c1cccc2ccccc12	5.5

molecular target: T1, Cannabinoid receptor 1 (Homo sapiens, UniProt P21554); assay: Displacement of [3H]-CP55,940 from human CB1 receptor expressed in HEK293S cell membranes by scintillation counting analysis; settings: not given
T1 sequence (P21554 whole entry): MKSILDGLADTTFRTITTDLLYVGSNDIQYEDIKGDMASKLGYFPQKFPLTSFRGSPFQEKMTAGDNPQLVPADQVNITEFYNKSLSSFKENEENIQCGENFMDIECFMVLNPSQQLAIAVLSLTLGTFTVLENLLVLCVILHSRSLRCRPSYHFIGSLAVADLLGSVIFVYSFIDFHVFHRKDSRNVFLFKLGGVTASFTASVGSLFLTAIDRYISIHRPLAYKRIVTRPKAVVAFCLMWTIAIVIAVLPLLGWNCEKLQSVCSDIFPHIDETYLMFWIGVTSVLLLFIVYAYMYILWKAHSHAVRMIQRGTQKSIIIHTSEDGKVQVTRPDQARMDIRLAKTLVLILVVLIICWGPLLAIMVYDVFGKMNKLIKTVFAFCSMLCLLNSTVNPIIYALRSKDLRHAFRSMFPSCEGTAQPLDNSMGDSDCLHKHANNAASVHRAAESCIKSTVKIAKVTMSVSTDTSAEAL

SMILES	IC50
C[S@@+]([O-])Cc1ccc(C(=O)Nc2cccnc2C(=O)NCC2CCOCC2)c2ccccc12	21 nM
O=C(Nc1cccnc1C(=O)NCC1CCOCC1)c1cccc2c1OCCO2	1200 nM
COc1ccc(NC(=O)c2ccnc3ccccc23)c(C(=O)NCC2CCC2)n1	15000 nM
O=C(NCC1CCCCC1)c1cccnc1NC(=O)c1cccc2ccccc12	> 10000 nM
O=C(NCC1CCC1)c1ncccc1NC(=O)c1cccc2cccnc12	320 nM
O=C(NCC1CCCCC1)c1ncccc1NC(=O)c1cccc2ccccc12	10 nM
O=C(NCC1CCC1)c1nc(OCCO)ccc1NC(=O)c1ccnc2ccccc12	73000 nM
O=C(NCC1CCCCC1)c1ccncc1NC(=O)c1cccc2ccccc12	3600 nM

molecular target: T1, Cannabinoid receptor 1; assay: Agonist activity at human CB1 receptor expressed in HEK293S cell membranes after 1 hr by GTPgamma[35S] binding assay relative to WIN 55,212-2; settings: not given
Summary of the method: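 HEK293S membranes with cloned human CB1 (5 µg protein/well) in Hepes buffer pH 7.4, 100 mM NaCl, 5 mM MgCl2, 1 mM EDTA, 0.1% BSA, 15 µM GDP final. GTPγ[35S] added to start, 1 h at rt, filtered, counted. Basal from 8 wells; maximum from 8 wells with 10 µM reference agonist. Emax expressed as % of that reference. 10-point curves; mean of three experiments.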

SMILES	Emax
C[S@@+]([O-])Cc1ccc(C(=O)Nc2cccnc2C(=O)NCC2CCOCC2)c2ccccc12	100%
COc1ccc(NC(=O)c2ccnc3ccccc23)c(C(=O)NCC2CCC2)n1	51%
O=C(NCC1CCCCC1)c1ncccc1NC(=O)c1cccc2ccccc12	110%
O=C(NCC1CCC1)c1nc(OCCO)ccc1NC(=O)c1ccnc2ccccc12	51%

molecular target: Cannabinoid receptor 2 (Homo sapiens, UniProt P34972); assay: Displacement of [3H]-CP55,940 from human CB2 receptor expressed in Sf9 cell membranes by scintillation counting analysis; settings: not given
Summary of the method: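 Membranes from Sf9 cells expressing cloned hCB2 (baculovirus) in 50 mM Tris, 2.5 mM EDTA, 5 mM MgCl2, 0.5 mg/mL fatty-acid-free BSA, pH 7.4. 60 min at rt, GF/B filtration, scintillation counting. 10-point curves; IC50 mean of three independent experiments.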

Cannabinoid receptor 2, sequence (P34972 whole entry): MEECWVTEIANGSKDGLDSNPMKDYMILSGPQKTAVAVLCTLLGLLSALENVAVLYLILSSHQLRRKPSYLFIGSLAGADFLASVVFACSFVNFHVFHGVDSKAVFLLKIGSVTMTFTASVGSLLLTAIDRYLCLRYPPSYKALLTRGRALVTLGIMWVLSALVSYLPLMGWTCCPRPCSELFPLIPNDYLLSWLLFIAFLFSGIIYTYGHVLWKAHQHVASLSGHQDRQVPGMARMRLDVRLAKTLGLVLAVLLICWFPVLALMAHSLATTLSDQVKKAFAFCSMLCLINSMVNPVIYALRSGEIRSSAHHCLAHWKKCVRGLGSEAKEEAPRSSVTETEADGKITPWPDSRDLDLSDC

SMILES	IC50
O=C(Nc1cccnc1C(=O)NCC1CCOCC1)c1cccc2c1OCCO2	5700 nM
COc1ccc(NC(=O)c2ccnc3ccccc23)c(C(=O)NCC2CCC2)n1	100 nM
O=C(NCC1CCCCC1)c1cccnc1NC(=O)c1cccc2ccccc12	> 10000 nM
O=C(NCC1CCC1)c1ncccc1NC(=O)c1cccc2cccnc12	360 nM
O=C(NCC1CCCCC1)c1ncccc1NC(=O)c1cccc2ccccc12	110 nM
O=C(NCC1CCC1)c1nc(OCCO)ccc1NC(=O)c1ccnc2ccccc12	2500 nM
O=C(NCC1CCCCC1)c1ccncc1NC(=O)c1cccc2ccccc12	> 8900 nM

system: not listed separately; assay: Ratio of unbound fraction in brain to plasma in Sprague-Dawley rat; type: ADME, cell-free; settings: not given
Summary of the method: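 Steady-state total brain/plasma ratio in Sprague-Dawley rats after 4 h constant-rate i.v. infusion, corrected by unbound fraction in brain (rat brain slices) and in plasma (equilibrium dialysis).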

SMILES	BPR
C[S@@+]([O-])Cc1ccc(C(=O)Nc2cccnc2C(=O)NCC2CCOCC2)c2ccccc12	0.03

system: not listed separately; assay: Apparent permeability from apical to basolateral side in human Caco2 cells at pH 7.4; type: ADME, cell-based; settings: Caco-2, pH 7.4
Summary of the method: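 Caco-2 monolayers at pH 7.4, apparent permeability measured for apical-to-basolateral transport.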

SMILES	Papp A→B
C[S@@+]([O-])Cc1ccc(C(=O)Nc2cccnc2C(=O)NCC2CCOCC2)c2ccccc12	26 ×10⁻⁶ cm/s

molecular target: T1, Cannabinoid receptor 1; assay: Agonist activity at human CB1 receptor expressed in HEK293S cell membranes after 1 hr by GTPgamma[35S] binding assay; settings: not given

SMILES	EC50
C[S@@+]([O-])Cc1ccc(C(=O)Nc2cccnc2C(=O)NCC2CCOCC2)c2ccccc12	31 nM
COc1ccc(NC(=O)c2ccnc3ccccc23)c(C(=O)NCC2CCC2)n1	16 nM
O=C(NCC1CCCCC1)c1ncccc1NC(=O)c1cccc2ccccc12	24 nM
O=C(NCC1CCC1)c1nc(OCCO)ccc1NC(=O)c1ccnc2ccccc12	120 nM

system: not listed separately; assay: Ratio of drug level in brain to plasma in Sprague-Dawley rat; type: ADME, cell-free; settings: Sprague-Dawley, brain and plasma, read-out: BPR
Summary of the method: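 Total brain-to-plasma ratio from in vivo Sprague-Dawley rat samples, compound given as 4 h constant-rate i.v. infusion to steady state.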

SMILES	Kp
C[S@@+]([O-])Cc1ccc(C(=O)Nc2cccnc2C(=O)NCC2CCOCC2)c2ccccc12	0.031
